Measurements from ChEMBL document CHEMBL1134847, “Development of orally active nonpeptidic inhibitors of human neutrophil elastase” (J Med Chem, 2001).
Converted amounts (≈) assume the structure as drawn.

Key:
Neutrophil elastase = target: T1, Neutrophil elastase (Homo sapiens, UniProt P08246); assay: Binding constant derived from inhibition of elastase catalyzed hydrolysis of synthetic substrate
T1 sequence (P08246 whole entry): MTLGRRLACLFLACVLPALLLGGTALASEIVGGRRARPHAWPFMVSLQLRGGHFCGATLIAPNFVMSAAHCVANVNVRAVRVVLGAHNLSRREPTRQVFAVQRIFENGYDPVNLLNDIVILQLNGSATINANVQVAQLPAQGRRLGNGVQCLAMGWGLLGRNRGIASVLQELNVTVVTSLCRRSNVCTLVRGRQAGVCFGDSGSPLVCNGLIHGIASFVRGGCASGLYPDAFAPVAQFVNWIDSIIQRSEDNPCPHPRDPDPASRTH

Cricetinae gen. sp. [1] = assay: Inhibition of HNE-induced lung hemorrhage in hamsters after oral administration of 30 mg/kg followed by intratracheal instillation of HNE (10 U/lung); format: functional
Outline: (§1)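 Hamsters (n = 6-10) were dosed orally 1 h before intratracheal instillation of HNE (10 U/lung). The read-out was inhibition of the HNE-induced lung hemorrhage.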

[2] = Solubility was determined at a pH of […] using 1/14 M phosphate buffer; format: physicochemical; details: pH 7.4
[3] = Solubility was determined at a pH of 1.2 using first fluid (JP13th); format: physicochemical; details: pH 1.2
Outline: (§2)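 Solubility was measured in μg/mL in four vehicles: JP13th first fluid (pH ca. 1.2), 1/14 M phosphate citrate buffer (pH ca. 4.0), physiological saline (pH ca. 5.5) and 1/14 M phosphate buffer (pH ca. 7.4).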

[4] = Solubility was determined at a pH of 5.5 using physiological saline; format: physicochemical; details: pH 5.5; outline: as §2
Cricetinae gen. sp. [5] = assay: Inhibition of HNE-induced lung hemorrhage in hamsters after oral administration followed by intratracheal instillation of HNE (10 U/lung); format: functional; outline: as §1
[6] = Half life after the administered orally a dose of 1 mg/kg to a fasting rat; format: ADME, organism-based; design: dose 1 mg/kg, route oral; details: in vivo, po
Outline: (§3)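 Unchanged drug measured in plasma over 0–24 h after dosing. Cmax recorded over 0–24 h, with Tmax as the time of Cmax. Half-life determined over 6–24 h after dosing. Mean ± SD, n = 4.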

[7] = Maximum concentration of […] drug in plasma recorded in the period of 0-24 hr after administering orally a dose of 30 mg/kg; format: ADME, organism-based; design: dose 30 mg/kg, route oral; details: rat, po; outline: as §3
[8] = Pharmacokinetic parameter AUC was evaluated intravenous administration of 3 mg/kg; format: ADME, organism-based; design: dose 3 mg/kg, route intravenous; details: rat, in vivo
Outline: (§4)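 Oral dosing as a suspension in 0.5% CMC; intravenous dosing as a solution in 35% HP-β-CD. Unchanged drug measured in plasma over 0–24 h after dosing. AUC is the integrated area under the concentration versus time curve. Oral bioavailability is taken from the […]. Mean ± SD, n = 4 (n = 3 for some i.v. groups).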

[9] = Time of maximum concentration of the drug when administered orally a dose of 10 mg/kg to a fasting rat; format: ADME, organism-based; design: dose 10 mg/kg, route oral; details: in vivo, po; outline: as §3
[10] = Pharmacokinetic parameter AUC was evaluated when a dose of 30 mg/kg is administered orally; format: ADME, organism-based; design: dose 30 mg/kg, route oral; details: rat, in vivo, po; outline: as §4
[11] = Maximum concentration of […] drug in plasma recorded in the period of 0-24 hr after administering orally a dose of 10 mg/kg to a fasting rat; format: ADME, organism-based; design: dose 10 mg/kg, route oral; details: po; outline: as §3
[12] = Time of maximum concentration of the drug when administered orally a dose of 3 mg/kg to a fasting rat; format: ADME, organism-based; design: dose 3 mg/kg, route oral; details: in vivo, po; outline: as §3
[13] = Maximum concentration of […] drug in plasma recorded in the period of 0-24 hr after administering orally a dose of 1 mg/kg to a fasting rat; format: ADME, organism-based; design: dose 1 mg/kg, route oral; details: po; outline: as §3
[14] = Maximum concentration of […] drug in plasma recorded in the period of 0-24 hr after administering orally a dose of 3 mg/kg; format: ADME, organism-based; design: dose 3 mg/kg, route oral; details: rat, po; outline: as §3
[15] = Pharmacokinetic parameter AUC was evaluated when a dose of 3 mg/kg is administered orally to a fasting rat; format: ADME, organism-based; design: dose 3 mg/kg, route oral; details: in vivo, po
[16] = Time of maximum concentration of the drug when administered orally at dose of 3 mg/kg; format: ADME, organism-based; design: dose 3 mg/kg, route oral; details: rat, in vivo, po; outline: as §3
[17] = Maximum concentration of […] drug in plasma recorded in the period of 0-24 hr after administering orally a dose of 3 mg/kg to a fasting rat; format: ADME, organism-based; design: dose 3 mg/kg, route oral; details: po; outline: as §3
[18] = Pharmacokinetic parameter AUC was evaluated when a dose of 1 mg/kg is administered orally to a fasting rat; format: ADME, organism-based; design: dose 1 mg/kg, route oral; details: in vivo, po; outline: as §4
[19] = Time of maximum concentration of the drug when administered orally a dose of 1 mg/kg to a fasting rat; format: ADME, organism-based; design: dose 1 mg/kg, route oral; details: in vivo, po; outline: as §3
[20] = Pharmacokinetic parameter AUC was evaluated when a dose of 3 mg/kg is administered orally; format: ADME, organism-based; design: dose 3 mg/kg, route oral; details: rat, in vivo, po
[21] = Half life after administering intravenously a dose of 3 mg/kg; details: rat, in vivo, iv
[22] = Time of maximum concentration of the drug when administered orally a dose of 30 mg/kg; format: ADME, organism-based; design: dose 30 mg/kg, route oral; details: rat, in vivo, po; outline: as §3
[23] = Half life after administering orally a dose of 3 mg/kg; format: ADME, organism-based; design: dose 3 mg/kg, route oral; details: rat, in vivo, po; outline: as §3
[24] = Pharmacokinetic parameter AUC was evaluated when a dose of 10 mg/kg is administered orally to a fasting rat; format: ADME, organism-based; design: dose 10 mg/kg, route oral; details: in vivo, po; outline: as §4
[25] = Half life after administering orally a dose of 3 mg/kg to a fasting rat; format: ADME, organism-based; design: dose 3 mg/kg, route oral; details: in vivo, po; outline: as §3
[26] = Bioavailability was evaluated when a dose of 3 mg/kg was administered orally; format: ADME, organism-based; details: rat, in vivo, po; outline: as §4
[27] = Half life after administering orally a dose of 10 mg/kg to a fasting rat; format: ADME, organism-based; design: dose 10 mg/kg, route oral; details: in vivo, po; outline: as §3
[28] = Bioavailability was evaluated when a dose of 3 mg/kg was administered orally to a fasting rat; format: ADME, organism-based; details: in vivo, po; outline: as §4
[29] = Half life after administering orally a dose of 30 mg/kg; format: ADME, organism-based; design: dose 30 mg/kg, route oral; details: rat, in vivo, po; outline: as §3

Which Ki (Neutrophil elastase) does the source give for `CC(C)[C@H](NC(=O)[C@@H]1Cc2ccccc2N1C(=O)[C@@H](NC(=O)c1cccnc1)C(C)C)C(=O)c1nnc(C(C)(C)C)o1` here?
Its Ki is 5.1 nM.

And the inhibition in vivo at 30 mg/kg (Cricetinae gen. sp. [1])?
The inhibition in vivo at 30 mg/kg was 36%.

For `CC(C)[C@H](NC(=O)Cn1c(-c2ccccc2)ncc(N)c1=O)C(=O)c1nnc(C(C)(C)C)o1`, which solubility [2] is on record?
The solubility was 310 µg/mL (≈ 685 µM).

And the solubility [3]?
The solubility was > 2000 µg/mL.

What about the solubility [4] of the same molecule?
The solubility was 1010 µg/mL (≈ 2230 µM).

With `CC(C)[C@H](NC(=O)Cn1c(-c2ccc(F)cc2)nccc1=O)C(=O)c1nnc(C(C)(C)c2ccccc2)o1` as the molecule, how does the inhibition in vivo at 30 mg/kg (Cricetinae gen. sp. [1]) read?
The inhibition in vivo at 30 mg/kg was 61%.

Which inhibition in vivo at 30 mg/kg (Cricetinae gen. sp. [1]) does the source give for `CC(C)[C@H](NC(=O)Cn1c(-c2ccc(F)cc2)ncc(N)c1=O)C(=O)c1nnc(-c2cccnc2)o1` here?
Its inhibition in vivo at 30 mg/kg is 0%.

Which Ki (Neutrophil elastase) does the source give for `CC(C)[C@H](NC(=O)C1Cc2ccccc2CN1C(=O)c1c[nH]cn1)C(=O)c1nnc(C(C)(C)C)o1` (stereo partly drawn) here?
The Ki was 309 nM.

And the inhibition in vivo at 30 mg/kg (Cricetinae gen. sp. [1])?
The inhibition in vivo at 30 mg/kg was 29%.

For `CC(C)OC(=O)N1Cc2ccccc2C[C@H]1C(=O)N[C@H](C(=O)c1nnc(C(C)(C)C)o1)C(C)C`, which Ki (Neutrophil elastase) is on record?
Its Ki is 725 nM.

What about the inhibition in vivo at 30 mg/kg (Cricetinae gen. sp. [1]) of the same molecule?
Its inhibition in vivo at 30 mg/kg is 0%.

For `CC(C)[C@H](NC(=O)Cn1c(-c2ccccc2)ncc(N)c1=O)C(=O)c1nnc(C2(C)CC2)o1`, which ED50 (Cricetinae gen. sp. [1]) is on record?
Its ED50 is 11 mg/kg.

What does the source list for `COc1ccc(-c2nnc(C(=O)[C@@H](NC(=O)Cn3c(-c4ccc(F)cc4)ncc(N)c3=O)C(C)C)o2)cc1`?
Ki (Neutrophil elastase): 21.2 nM; inhibition in vivo at 30 mg/kg (Cricetinae gen. sp. [1]): 13%

For `CC(C)[C@H](NC(=O)Cn1c(-c2ccc(F)cc2)ncc(N)c1=O)C(=O)c1nnc(Cc2ccccc2)o1`, which inhibition in vivo at 30 mg/kg (Cricetinae gen. sp. [1]) is on record?
Its inhibition in vivo at 30 mg/kg is 53%.

Which ED50 (Cricetinae gen. sp. [5]) does the source give for `CC(C)[C@H](NC(=O)Cn1c(-c2ccccc2)nccc1=O)C(=O)c1nnc(C(C)(C)C)o1` here?
Its ED50 is 4 mg/kg.

Which Ki (Neutrophil elastase) does the source give for `CC(C)[C@H](NC(=O)COc1cccc(-c2ccccc2)n1)C(=O)c1nnc(C(C)(C)C)o1` here?
The Ki was 4280 nM.

What about the inhibition in vivo at 30 mg/kg (Cricetinae gen. sp. [1]) of the same molecule?
Its inhibition in vivo at 30 mg/kg is 28%.

For `CC(C)[C@H](NC(=O)[C@@H]1Cc2ccccc2N1C(=O)c1c[nH]cn1)C(=O)c1nnc(C(C)(C)C)o1`, which Ki (Neutrophil elastase) is on record?
Its Ki is 79.7 nM.

And the inhibition in vivo at 30 mg/kg (Cricetinae gen. sp. [1])?
Its inhibition in vivo at 30 mg/kg is 81%.

Which inhibition in vivo at 30 mg/kg (Cricetinae gen. sp. [1]) does the source give for `CCCCc1nnc(C(=O)[C@@H](NC(=O)Cn2c(-c3ccc(F)cc3)ncc(N)c2=O)C(C)C)o1` here?
Its inhibition in vivo at 30 mg/kg is 63%.

For `CC(C)[C@H](NC(=O)Cn1c(-c2ccc(F)cc2)nccc1=O)C(=O)c1nnc(C(C)(C)C)o1`, which ED50 (Cricetinae gen. sp. [5]) is on record?
Its ED50 is 6.8 mg/kg.

For `CC(C)C(NC(=O)Cn1c(-c2ccccc2)ncc(N)c1=O)C(=O)c1nnc(C(C)(C)C)o1` (stereo not drawn), which half-life [6] is on record?
The half-life was 5.1 h.

What about the Cmax [7] of the same molecule?
Its Cmax is 527 ng/mL.

What about the AUC [8] of the same molecule?
The AUC was 1930 ng·h/mL.

What about the Tmax [9] of the same molecule?
Its Tmax is 0.31 h.

What about the AUC [10] of the same molecule?
The AUC was 3050 ng·h/mL.

And the Cmax [11]?
Its Cmax is 351 ng/mL.

What about the Tmax [12] of the same molecule?
The Tmax was 0.63 h.

And the Cmax [13]?
The Cmax was 115 ng/mL.

What about the Cmax [14] of the same molecule?
The Cmax was 174 ng/mL.

And the AUC [15]?
Its AUC is 976 ng·h/mL.

And the Tmax [16]?
The Tmax was 1.1 h.

And the Cmax [17]?
The Cmax was 257 ng/mL.

What about the AUC [18] of the same molecule?
The AUC was 230 ng·h/mL.

What about the Tmax [19] of the same molecule?
The Tmax was 0.31 h.

What about the AUC [20] of the same molecule?
Its AUC is 760 ng·h/mL.

And the half-life [21]?
Its half-life is 3 h.

What about the Tmax [22] of the same molecule?
Its Tmax is 0.44 h.

What about the half-life [23] of the same molecule?
The half-life was 5 h.

What about the AUC [24] of the same molecule?
The AUC was 2130 ng·h/mL.

What about the ED50 (Cricetinae gen. sp. [5]) of the same molecule?
The ED50 was 5.1 mg/kg.

And the half-life [25]?
The half-life was 4.5 h.

What about the bioavailability [26] of the same molecule?
Its bioavailability is 39.4%.

And the half-life [27]?
The half-life was 7.4 h.

And the bioavailability [28]?
Its bioavailability is 50.5%.

And the half-life [29]?
Its half-life is 8.7 h.

Which inhibition in vivo at 30 mg/kg (Cricetinae gen. sp. [1]) does the source give for `CC(C)[C@H](NC(=O)CN1C(=O)N[C@H](C(C)C)C1=O)C(=O)c1nnc(C(C)(C)C)o1` here?
Its inhibition in vivo at 30 mg/kg is 0%.
